Measurements reported in ChEMBL document CHEMBL1777686, “Discovery of DA-1229: a potent, long acting dipeptidyl peptidase-4 inhibitor for the treatment of type 2 diabetes” (Bioorg Med Chem Lett, 2011).

How the values were obtained:
[1] = target: Cytochrome P450 3A4 (Homo sapiens, UniProt P08684); test: Inhibition of CYP3A4; assay type: ADME
[2] = target: Cytochrome P450 2D6 (Homo sapiens, UniProt P10635); test: Inhibition of CYP2D6; assay type: ADME
[3] = target: Cytochrome P450 2C9 (Homo sapiens, UniProt P11712); test: Inhibition of CYP2C9; assay type: ADME
Sequence of Cytochrome P450 2C9 (P11712 whole entry): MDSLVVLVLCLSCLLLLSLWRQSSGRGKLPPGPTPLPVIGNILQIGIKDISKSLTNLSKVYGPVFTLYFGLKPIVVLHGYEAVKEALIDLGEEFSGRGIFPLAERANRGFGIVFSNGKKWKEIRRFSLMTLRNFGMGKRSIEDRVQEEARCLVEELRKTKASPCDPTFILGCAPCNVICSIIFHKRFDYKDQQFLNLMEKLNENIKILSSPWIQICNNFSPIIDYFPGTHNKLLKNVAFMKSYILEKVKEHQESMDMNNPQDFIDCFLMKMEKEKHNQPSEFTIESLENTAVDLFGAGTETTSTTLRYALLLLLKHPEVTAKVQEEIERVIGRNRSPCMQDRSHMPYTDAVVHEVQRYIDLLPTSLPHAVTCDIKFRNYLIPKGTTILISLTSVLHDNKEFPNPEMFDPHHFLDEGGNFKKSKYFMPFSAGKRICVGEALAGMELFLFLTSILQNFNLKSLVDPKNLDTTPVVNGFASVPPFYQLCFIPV

[4] = target: Cytochrome P450 2C19 (Homo sapiens, UniProt P33261); test: Inhibition of CYP2C19; assay type: ADME
Sequence of Cytochrome P450 2C19 (P33261 whole entry): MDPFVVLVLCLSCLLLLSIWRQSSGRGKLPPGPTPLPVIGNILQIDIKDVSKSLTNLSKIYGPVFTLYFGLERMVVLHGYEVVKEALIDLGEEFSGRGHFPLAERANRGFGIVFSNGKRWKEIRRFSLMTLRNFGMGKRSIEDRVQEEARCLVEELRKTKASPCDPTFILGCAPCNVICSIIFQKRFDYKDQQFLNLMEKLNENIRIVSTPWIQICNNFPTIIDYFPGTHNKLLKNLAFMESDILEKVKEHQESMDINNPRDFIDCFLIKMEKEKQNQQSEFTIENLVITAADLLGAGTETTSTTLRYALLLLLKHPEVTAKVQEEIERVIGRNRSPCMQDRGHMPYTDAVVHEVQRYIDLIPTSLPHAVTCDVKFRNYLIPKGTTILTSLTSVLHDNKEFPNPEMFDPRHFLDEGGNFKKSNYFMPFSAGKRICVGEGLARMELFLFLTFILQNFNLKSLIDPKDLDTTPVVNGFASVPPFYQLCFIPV

[5] = target: T1, Cytochrome P450 1A2 (Homo sapiens, UniProt P05177); test: Inhibition of CYP1A2; assay type: ADME
T1 sequence (P05177 whole entry): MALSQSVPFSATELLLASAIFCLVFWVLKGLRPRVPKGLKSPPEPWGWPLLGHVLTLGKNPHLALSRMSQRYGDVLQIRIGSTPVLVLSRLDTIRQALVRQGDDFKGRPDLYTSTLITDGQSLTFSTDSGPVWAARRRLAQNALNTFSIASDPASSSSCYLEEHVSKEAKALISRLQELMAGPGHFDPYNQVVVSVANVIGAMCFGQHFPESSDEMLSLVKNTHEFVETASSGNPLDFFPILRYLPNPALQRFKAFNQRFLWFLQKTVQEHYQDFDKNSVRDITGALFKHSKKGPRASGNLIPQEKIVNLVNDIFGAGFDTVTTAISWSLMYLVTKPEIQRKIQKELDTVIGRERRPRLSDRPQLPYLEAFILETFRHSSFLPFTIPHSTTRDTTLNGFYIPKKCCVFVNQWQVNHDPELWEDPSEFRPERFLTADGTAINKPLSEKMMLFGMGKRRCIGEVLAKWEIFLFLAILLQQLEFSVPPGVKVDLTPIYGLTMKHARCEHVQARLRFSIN

[6] = test system: Rattus norvegicus; test: Inhibition of DPP-4 in Sprague-Dawley rat plasma at 1 mg/kg, po administered as single dose measured at 24 hrs post dose; assay type: functional
In short: (§1)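 SD rats received a single oral dose of 1, 3 or 10 mg/kg. Plasma was sampled from 30 min up to 24 h after dosing, and plasma DPP-4 activity was measured as percent inhibition.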

[7] = test system: Rattus norvegicus; test: Inhibition of DPP-4 in Sprague-Dawley rat plasma at 3 mg/kg, po administered as single dose measured at 24 hrs post dose; assay type: functional; in short: as §1
[8] = test system: Rattus norvegicus; test: Inhibition of DPP-4 in Sprague-Dawley rat plasma at 10 mg/kg, po administered as single dose measured at 24 hrs post dose; assay type: functional; in short: as §1
[9] = test system: Mus musculus; test: Antidiabetic activity in po dosed C57BL/6J mouse assessed as reduction in glucose AUC administered 30 mins before glucose challenge measured up to 120 mins by oral glucose tolerance test; assay type: functional, organism-based
In short: (§2)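 Oral dosing in C57BL/6J mice at 0.1, 0.3 or 1.0 mg/kg in 0.5% methylcellulose vehicle, followed by a 2 g/kg glucose challenge 30 min post-dose. […] Percent inhibition was calculated from AUC normalized to non-glucose controls. Means ± SEM.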

[10] = test system: Mus musculus; test: Antidiabetic activity in C57BL/6J mouse assessed as inhibition of blood glucose elevation at 1 mg/kg, po administered 30 mins before glucose challenge by oral glucose tolerance test; assay type: functional; in short: as §2
[11] = Half life in human liver microsomes; assay type: ADME, Microsome
[12] = Half life in rat; assay type: ADME, organism-based; details: in vivo
[13] = Clearance in rat; assay type: ADME, organism-based; details: in vivo
[14] = Volume of distribution at steady state in rat; assay type: ADME, organism-based; details: in vivo, read-out: Vdss
[15] = Oral bioavailability in rat; assay type: ADME, organism-based; details: in vivo
[16] = target: Voltage-gated inwardly rectifying potassium channel KCNH2 (Homo sapiens, UniProt Q12809); test: Inhibition of human ERG by patch clamp method
Sequence of Voltage-gated inwardly rectifying potassium channel KCNH2 (Q12809 whole entry): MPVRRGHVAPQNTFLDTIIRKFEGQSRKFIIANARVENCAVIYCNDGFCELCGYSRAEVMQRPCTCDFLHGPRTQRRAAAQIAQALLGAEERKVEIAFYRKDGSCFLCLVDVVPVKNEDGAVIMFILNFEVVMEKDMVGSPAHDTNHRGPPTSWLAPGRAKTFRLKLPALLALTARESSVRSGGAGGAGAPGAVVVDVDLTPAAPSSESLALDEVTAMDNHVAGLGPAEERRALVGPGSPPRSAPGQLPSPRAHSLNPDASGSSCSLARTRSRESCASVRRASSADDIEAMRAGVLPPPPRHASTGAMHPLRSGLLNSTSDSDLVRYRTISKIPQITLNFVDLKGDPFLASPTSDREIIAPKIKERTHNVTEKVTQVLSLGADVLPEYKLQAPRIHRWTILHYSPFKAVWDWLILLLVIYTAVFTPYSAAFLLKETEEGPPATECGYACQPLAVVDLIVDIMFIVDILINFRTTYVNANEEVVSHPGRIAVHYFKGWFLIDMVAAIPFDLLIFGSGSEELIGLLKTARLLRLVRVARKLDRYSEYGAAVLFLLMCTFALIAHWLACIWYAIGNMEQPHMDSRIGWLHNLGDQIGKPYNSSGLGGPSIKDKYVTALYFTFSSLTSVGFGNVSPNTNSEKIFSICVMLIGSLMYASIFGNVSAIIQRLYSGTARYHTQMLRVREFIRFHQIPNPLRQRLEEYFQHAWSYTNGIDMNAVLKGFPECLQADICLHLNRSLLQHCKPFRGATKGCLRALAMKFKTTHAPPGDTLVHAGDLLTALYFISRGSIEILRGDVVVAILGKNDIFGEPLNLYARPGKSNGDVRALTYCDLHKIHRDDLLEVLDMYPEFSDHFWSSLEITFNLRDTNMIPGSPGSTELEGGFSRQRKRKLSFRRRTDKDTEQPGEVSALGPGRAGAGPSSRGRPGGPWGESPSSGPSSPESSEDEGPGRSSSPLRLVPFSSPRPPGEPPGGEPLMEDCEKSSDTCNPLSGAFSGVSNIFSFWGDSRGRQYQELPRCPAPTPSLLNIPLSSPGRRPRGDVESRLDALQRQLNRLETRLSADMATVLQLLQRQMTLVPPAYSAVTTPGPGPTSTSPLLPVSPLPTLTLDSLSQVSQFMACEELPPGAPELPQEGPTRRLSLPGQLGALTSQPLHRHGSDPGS

[17] = species on record: Rattus norvegicus; details: Sprague-Dawley, Plasma, 1 mg/kg

Sequence of Cytochrome P450 3A4 (P08684 whole entry): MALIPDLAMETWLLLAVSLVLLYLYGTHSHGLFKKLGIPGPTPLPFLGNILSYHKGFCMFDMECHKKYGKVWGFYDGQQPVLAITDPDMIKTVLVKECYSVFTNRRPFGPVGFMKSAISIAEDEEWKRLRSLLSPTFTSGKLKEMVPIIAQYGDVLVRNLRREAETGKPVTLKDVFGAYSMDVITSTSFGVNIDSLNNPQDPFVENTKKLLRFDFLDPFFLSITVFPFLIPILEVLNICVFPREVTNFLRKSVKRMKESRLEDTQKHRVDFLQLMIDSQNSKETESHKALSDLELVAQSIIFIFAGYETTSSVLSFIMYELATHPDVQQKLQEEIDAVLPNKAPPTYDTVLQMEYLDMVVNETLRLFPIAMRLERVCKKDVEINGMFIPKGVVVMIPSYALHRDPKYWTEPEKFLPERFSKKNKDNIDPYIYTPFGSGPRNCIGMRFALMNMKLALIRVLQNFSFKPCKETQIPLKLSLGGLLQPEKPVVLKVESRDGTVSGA
Sequence of Cytochrome P450 2D6 (P10635 whole entry): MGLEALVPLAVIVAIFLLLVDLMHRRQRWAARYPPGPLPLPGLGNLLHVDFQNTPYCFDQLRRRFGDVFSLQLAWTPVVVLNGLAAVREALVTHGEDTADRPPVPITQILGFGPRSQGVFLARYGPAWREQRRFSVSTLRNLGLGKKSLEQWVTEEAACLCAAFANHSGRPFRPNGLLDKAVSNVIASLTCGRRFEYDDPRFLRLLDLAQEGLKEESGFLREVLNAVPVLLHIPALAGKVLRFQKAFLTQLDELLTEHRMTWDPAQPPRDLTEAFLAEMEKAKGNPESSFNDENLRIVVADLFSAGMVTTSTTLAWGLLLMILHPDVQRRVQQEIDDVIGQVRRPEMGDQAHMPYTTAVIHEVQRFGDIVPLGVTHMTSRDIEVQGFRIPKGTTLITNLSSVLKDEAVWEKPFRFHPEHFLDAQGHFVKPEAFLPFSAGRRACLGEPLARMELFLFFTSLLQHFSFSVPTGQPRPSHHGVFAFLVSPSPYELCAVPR

## N[C@@H](CC(=O)N1CCNC(=O)[C@H]1CO)Cc1cc(F)c(F)cc1F
[1]
  inhibition (INH): Not Active
[2]
  inhibition (INH): Not Active
[3]
  inhibition (INH): Not Active
[4]
  inhibition (INH): Not Active
[5]
  inhibition (INH): Not Active

## COc1ccc(CN2CCN(C(=O)C[C@H](N)Cc3cc(F)c(F)cc3F)CC2=O)cc1
[1]
  IC50: 1.07 µM

## CC(C)(C)OC[C@@H]1C(=O)NCCN1C(=O)C[C@H](N)Cc1cc(F)c(F)cc1F [EVOGLIPTIN]
[6]
  inhibition in vivo at 1 mg/kg: 72.5%
[7]
  inhibition in vivo at 3 mg/kg: 82.9%
[8]
  inhibition in vivo at 10 mg/kg: 87.2%
[9]
  Activity: Dose-dependent effect
[10]
  inhibition in vivo at 1 mg/kg: 63%
[1]
  INH: > 50 µM
[2]
  INH: > 50 µM
[3]
  INH: > 50 µM
[4]
  INH: > 50 µM
[5]
  INH: > 50 µM
[11]
  half-life: > 1.5 h
[12]
  half-life: 6.1 h
[13]
  clearance: 60.5 mL/min/kg
[14]
  Vd: 12 L/kg
[15]
  bioavailability: 74.8%
[16]
  IC50: 79.6 µM
[17]
  inhibition: Dose-dependent effect
